The full list was thinned out, with hits kept by preference.
Calb FLC – C. albicans growth inhibition with fluconazole, primary screen, CaCi-2 strain, Alamar Blue fluorescence; C. albicans CaCi-2 (fluconazole-resistant clinical isolate) + fluconazole, 48 h; growth inhibition, % (no concentration beside the values); 300,000 tested, 0.57% active;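 active means growth inhibition above about 58% in most replicates, limit read from the data, passing the limit was not always enough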;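 further: all wells also contain fluconazole at 8 µg/ml as a sub-toxic cotreatment; 0% = median of DMSO wells and 100% = median of geldanamycin control wells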
Lmaj promast – Leishmania major promastigote growth inhibition, primary screen | Leishmania major promastigotes, resazurin fluorescence viability | 200,000 tested, 9% active | AID 1063, 2008 | inhibition, % at 10 µM; in the data active means inhibition above about 50%;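 further: promastigotes grown with compound for 44 hours at 28 °C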
NALP1 yeast inh – NALP1 inflammasome inhibitors in reconstituted yeast, colorimetric, S. cerevisiae, triplicate retest; S. cerevisiae NALP1/ASC/caspase-1 growth, X-gal OD620, 72 h; inhibition, % at 10 µM; 280,000 tested, 0.61% active; AID 2071, 2009; in the data active means inhibition mostly above about 24%, no sharp cut-off; inactive means mostly below about 32%
NALP3 yeast inh – NALP3 inflammasome inhibitors in reconstituted yeast, primary screen, luminescence, uHTS | AID 2825, 2010 | inhibition, % at 10 µM | Yeast reconstituted NLRP3/ASC/caspase-1, beta-gal luminescence, 24 h | 330,000 tested, 0.39% active;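 active means inhibition of 50% or more; inactive means inhibition below 50%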;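 further: plate controls were induced DMSO wells for no effect and uninduced yeast grown without galactose for full effect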
PolyA inhibitor – polyadenylation inhibitors in yeast reporter cells, primary screen, luminescence, S. cerevisiae; S. cerevisiae SKY197-pL101 polyadenylation reporter, beta-gal luminescence; efflux-impaired pdr1/pdr3 knockout yeast; score 100 = 6 SD above DMSO; activity score, % at 12 µM; 300,000 tested, 0.02% active; AID 1875, 2009;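 active means lowest replicate activity score at least 50, where 100 means six control SD above control mean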;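 further: yeast exposed to compound for 9 h at 30 °C; higher score means more reporter readthrough which indicates perturbed polyadenylation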
T cruzi inh – inhibitors of intracellular T. cruzi growth, primary screen, luminescence, NIH3T3 host cells; T. cruzi beta-gal in NIH3T3, 90 h; inhibition, % (test concentration not listed); 300,000 tested, 1.4% active; AID 1885, 2009;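 active means mean inhibition across valid replicates above about 55%, limit read from the data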;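 further: signal also drops with host cell toxicity which is not excluded here; 0% = plate median of DMSO wells and 100% = zero luminescence signal; higher percent means less beta-gal luminescence so fewer parasites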
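Material: NIH/3T3 host cells with β-galactosidase reporter T. cruzi; Input: 5,000 host fibroblasts per well; Medium: DMEM, 2% fetal bovine serum; Compound: 50 nL DMSO compound solution per well; Schedule: 3 h host attachment, then at least 90 h co-culture; Detection: luminescent β-galactosidase signal after 60 min lysis.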
* = called active by the depositor; ? = inconclusive; / = not tested or not shown.

SMILES	Calb FLC	Lmaj promast	NALP1 yeast inh	NALP3 yeast inh	PolyA inhibitor	T cruzi inh
CCCn1c(SCC(=O)N2c3ccccc3Sc3ccccc32)nc2ccccc21	?	3	16	17	-41	57*
CC(=O)NC(c1cc(Cl)c2cccnc2c1O)C1CC1 (configuration not stated)	/	/	/	30	/	/
CN(C)/N=C/c1c(O)ccc2ccccc12	-1	-6	-15	12	-13	-11
CCCSc1nc(C)cc(C)c1S(=O)(=O)c1ccccc1C	-3	94*	5	-17	-1	7
CCn1c(=O)n(CC(=O)Nc2ccc(F)cc2)c(=O)c2ccccc21	-23	0	1	-3	-4	-19
CCCn1c(=O)c(C(=O)NNS(=O)(=O)c2ccc(C)cc2)c(O)c2ccccc21	-2	-5	4	14	3	-15
COc1ccc(Nc2nc(N3CCCCC3)c3ccccc3n2)cc1	-14	100*	15	41	0	50
O=C(CSc1nnc(SCc2ccc(Cl)cc2)s1)N/N=C/c1c[nH]c2ccccc12	-6	65*	40	/	-4	-10
O=C(N/N=C/c1cc(Br)cc(Br)c1O)c1ccncc1	?	96*	-4	26	-39	-4
CCOc1ccccc1C1CC(=O)Nc2cc3c(cc21)OCCO3 (configuration not stated)	-6	17	4	2	-1	21
CC(=O)NC(c1ccccc1)c1cc([N+](=O)[O-])c2cccnc2c1O (configuration not stated)	6	-3	5	28	-20	31
CCC1CCCCN1S(=O)(=O)c1ccc(C(=O)Nc2nnc(C3CC3)o2)cc1 (configuration not stated)	5	/	13	-5	-31	19
CCC(=O)Nc1ccc(NC(=O)c2ccco2)c(OC)c1	7	-7	1	9	-1	-7
CCN(CCCCCN(C)C)Cc1cc2ccccc2o1	-7	22	32	-8	-1	55*
Cc1cc([N+](=O)[O-])nn1CC(=O)NCc1ccco1	-6	50*	15	-7	6	-5
O=C(NNc1ccccc1)C(=O)N1CCCCC1	13	67*	17	21	-9	25
CCOc1ccc(NC(=O)CCN2CCN(S(=O)(=O)c3cc(Cl)ccc3OC)CC2)cc1	1	99*	38	7	2	22
Cc1ccc(C(C)NC(=O)c2ccncc2)c(C)c1 (configuration not stated)	3	/	/	14	-14	-1
O=C(CSc1ccc(F)cc1)Nc1cccc(S(=O)(=O)N2CCOCC2)c1	/	/	/	1	/	/
CC1CCN(c2ccc(/C=C(\C#N)c3nn(-c4ccccc4)c(N)c3C#N)cc2[N+](=O)[O-])CC1	?	95*	18	26	0	44
COc1ccc(-c2cc(C(=O)OCC(=O)NC3CC3)c3ccccc3n2)cc1	/	/	/	37	/	/
O=[N+]([O-])c1ccc(N2CCN(S(=O)(=O)c3ccccc3)CC2)cc1NCc1ccco1	-5	6	13	8	9	43
COc1ccccc1OCCNc1cc(N2CCCCC2)ccc1[N+](=O)[O-]	?	7	32	33	-9	18
CNC(=S)N1N=C(c2ccc(C)cc2)CC1c1ccc(OC)cc1 (configuration not stated)	7	97*	1	40	29	23
O=C(NCCN1CCOCC1)c1cc2cc([N+](=O)[O-])ccc2s1	30	66*	14	-9	-3	23
CCc1nnc(NC(=O)CSc2ccc(Cl)cc2)s1	1	/	6	9	-5	-23

Source: PubChem BioAssay (several laboratories)
